Data: ChEMBL document CHEMBL2163241, “Human neutrophil elastase phosphonic inhibitors with improved potency of action” (J Med Chem, 2012)

What was measured:
[1] = Selectivity ratio of Kinact/Ki ratio for porcine pancreatic elastase to Kinact/Ki ratio for human leukocyte elastase
[2] = target: Pancreatic elastase (Sus scrofa) (UniProt P08419+P00772); experiment: Inhibition of porcine pancreatic elastase at 25 uM assessed as Kinact/Ki ratio incubated for 15 mins by spectrofluorometry; type: protein assay
[3] = target: T1, Neutrophil elastase (Homo sapiens) (UniProt P08246); experiment: Inhibition of human leukocyte elastase at 25 uM assessed as Kinact/Ki ratio incubated for 15 mins by spectrofluorometry
T1 sequence (whole entry): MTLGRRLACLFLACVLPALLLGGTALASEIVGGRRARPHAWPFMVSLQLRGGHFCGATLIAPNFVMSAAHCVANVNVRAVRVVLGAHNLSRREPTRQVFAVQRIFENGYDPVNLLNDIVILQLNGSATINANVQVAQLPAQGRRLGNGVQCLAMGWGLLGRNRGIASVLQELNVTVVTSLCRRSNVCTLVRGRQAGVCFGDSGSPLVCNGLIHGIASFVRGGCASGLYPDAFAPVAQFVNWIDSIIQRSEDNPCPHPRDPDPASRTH

[4] = Inhibition of trypsin at 25 uM assessed as Kinact/Ki ratio incubated for 15 mins by spectrofluorometry
Homo sapiens [5] = organism: Homo sapiens; experiment: Selectivity ratio of Kinact/Ki ratio for chymotrypsin to Kinact/Ki ratio for human leukocyte elastase
[6] = Inhibition of chymotrypsin at 25 uM assessed as Kinact/Ki ratio incubated for 15 mins by spectrofluorometry
[7] = Solubility in 80% human plasma at […] incubated at 37 degC by HPLC; type: ADME, cell-free
[8] = Half life in 80% human plasma at […] incubated at 37 degC by HPLC; type: ADME, cell-free
Summary of the method: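 DMSO stock (50 mM) added to freshly isolated pooled healthy-donor human plasma diluted to 80% with PBS pH 7.4, final 3 mg/mL or 0.1 mg/mL; incubated 37 °C; compound remaining monitored by HPLC over time to give half-life.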

[9] = Half life in pH 7.4 PBS buffer at […] incubated at 37 degC by HPLC; type: physicochemical
[10] = Solubility in pH 7.4 PBS buffer at […] incubated at 37 degC by HPLC; type: physicochemical
[11] = target: T1, Neutrophil elastase (Homo sapiens); experiment: Irreversible inhibition of human leukocyte elastase assessed as recovery of enzyme activity using MeOSuc-AAPV-AFC substrate at 200 uM treated for 15 mins followed by dialysis measured up to 50 days by fluorescence assay; parameters: scale not given: the % may be the effect or the level left
Homo sapiens [12] = organism: Homo sapiens; experiment: Selectivity ratio of Kinact/Ki ratio for human leukocyte elastase to Kinact/Ki ratio for chymotrypsin
[13] = Chemical stability in pH 7.4 PBS buffer assessed as compound remaining at […] measured after 6 days at 37 degC by HPLC; type: physicochemical; conditions: read-out: Stability
[14] = Drug degradation in pH 7.4 PBS buffer assessed as compound hydrolysis at […] measured after 48 hrs at 37 degC by HPLC; type: physicochemical; conditions: read-out: Drug degradation

Structure (SMILES) | Ratio [2] [M⁻¹ s⁻¹] | Ratio [3] [M⁻¹ s⁻¹] | Ratio [4] [M⁻¹ s⁻¹] | Ratio [6] [M⁻¹ s⁻¹] | also measured
CSc1ccc(OP(=O)(Oc2ccc(SC)cc2)[C@@H](NC(=O)[C@@H]2CCCN2C(=O)[C@@H](NC(=O)Cn2ccc(=O)n(CC(=O)O)c2=O)C(C)C)C(C)C)cc1 | 309000 | 1.08e+06 | 235 | 40200 | Ratio [1]: 3.5; Ratio (Homo sapiens [5]): 27
CCCCC(NC(=O)[C@@H]1CCCN1C(=O)[C@@H](NC(=O)OC(C)(C)C)C(C)C)P(=O)(Oc1ccc(SC)cc1)Oc1ccc(SC)cc1 (mixture of isomers) | 9700 | 8100 | < 50 | 4250 | Ratio (Homo sapiens [5]): 2
CSc1ccc(OP(=O)(Oc2ccc(SC)cc2)C(NC(=O)[C@@H]2CCCN2C(=O)[C@@H](NC(=O)OC(C)(C)C)C(C)C)C(C)C)cc1 (mixture of isomers) | 14000 | 217000 | < 50 | 900 | Ratio [1]: 15; solubility [7]: 0.36 mM; half-life [8]: 372 min; half-life [9]: 1.17 days; solubility [10]: 0.36 mM
CSc1ccc(OP(=O)(Oc2ccc(SC)cc2)C(NC(=O)[C@@H]2CCCN2C(=O)[C@@H](NC(=O)Cn2ccc(=O)n(CC(=O)O)c2=O)C(C)C)C(C)C)cc1 (mixture of isomers) | 140000 | 460000 | 130 | 28300 | solubility [7]: 6.22 mM; half-life [8]: 273 min; half-life [9]: 4.17 days; solubility [10]: 6.22 mM
CCCC(NC(=O)[C@@H]1CCCN1C(=O)[C@@H](NC(=O)OC(C)(C)C)C(C)C)P(=O)(Oc1ccc(SC)cc1)Oc1ccc(SC)cc1 (mixture of isomers) | 54800 | 56200 | 420 | 2800 | Ratio (Homo sapiens [5]): 20
CC(C)C(NC(=O)[C@@H]1CCCN1C(=O)[C@@H](NC(=O)OC(C)(C)C)C(C)C)P(=O)(Oc1ccccc1)Oc1ccccc1 (mixture of isomers) | 22800 | 46100 | < 50 | < 50 | Ratio [1]: 2
CSc1ccc(OP(=O)(Oc2ccc(SC)cc2)C(NC(=O)[C@@H]2CCCN2C(=O)[C@H](CC(C)C)NC(=O)OCc2ccccc2)C(C)C)cc1 (mixture of isomers) | 1000 | 86200 |  | 800 | inhibition [4]: < 5%
CSc1ccc(OP(=O)(Oc2ccc(SC)cc2)[C@@H](NC(=O)[C@@H]2CCCN2C(=O)[C@@H](NC(=O)COc2ccc(OCC(=O)O)cc2)C(C)C)C(C)C)cc1 | 39200 | 2.35e+06 | < 50 | 6450 | Ratio [1]: 60; Ratio (Homo sapiens [5]): 365; Activity [11]: 15%
CC(C)c1ccc(OP(=O)(Oc2ccc(C(C)C)cc2)C(NC(=O)[C@@H]2CCCN2C(=O)[C@@H](NC(=O)OC(C)(C)C)C(C)C)C(C)C)cc1 (mixture of isomers) | 2000 | 4200 | < 50 | < 50 | 
CCc1ccc(OP(=O)(Oc2ccc(CC)cc2)C(CC)NC(=O)[C@@H]2CCCN2C(=O)[C@@H](NC(=O)OC(C)(C)C)C(C)C)cc1 (mixture of isomers) | 4210 | 1380 | < 50 | < 50 | 
CC(C)CC(NC(=O)[C@@H]1CCCN1C(=O)[C@@H](NC(=O)OC(C)(C)C)C(C)C)P(=O)(Oc1ccc(Cl)cc1)Oc1ccc(Cl)cc1 (mixture of isomers) | 12800 | 3400 | < 50 | 18100 | 
COC(=O)c1cccc(OP(=O)(Oc2cccc(C(=O)OC)c2)C(CC(C)C)NC(=O)[C@@H]2CCCN2C(=O)[C@@H](NC(=O)OC(C)(C)C)C(C)C)c1 (some centres not stated) | 76900 | 122000 | 2800 | 166000 | Ratio (Homo sapiens [12]): > 1.3
CSc1ccc(OP(=O)(Oc2ccc(SC)cc2)[C@H](NC(=O)[C@@H]2CCCN2C(=O)[C@@H](NC(=O)COc2ccc(OCC(=O)O)cc2)C(C)C)C(C)C)cc1 | 85 | 1550 | < 50 | < 50 | 
CSc1ccc(OP(=O)(Oc2ccc(SC)cc2)C(NC(=O)[C@@H]2CCCN2C(=O)[C@@H](NC(=O)COc2ccc(OCC(=O)O)cc2)C(C)C)C(C)C)cc1 (mixture of isomers) | 19100 | 970000 | < 50 | 4000 | remaining at 144 h [13]: > 50%; Ratio [1]: 50.8; Ratio (Homo sapiens [5]): 245; solubility [7]: 6.23 mM; half-life [8]: 480 min; half-life [9]: 6.25 days; solubility [10]: 6.23 mM; degraded at 48 h [14]: 16%
CCCC(NC(=O)[C@@H]1CCCN1C(=O)[C@@H](NC(=O)OC(C)(C)C)C(C)C)P(=O)(Oc1ccc(C(C)(C)C)cc1)Oc1ccc(C(C)(C)C)cc1 (mixture of isomers) | < 50 | < 50 |  |  | inhibition [4]: < 5%; inhibition [6]: < 5%
CC[C@H](C)[C@H](NC(=O)OCc1ccccc1)C(=O)N1CCC[C@H]1C(=O)NC(C(C)C)P(=O)(Oc1ccc(SC)cc1)Oc1ccc(SC)cc1 (mixture of isomers) | 1800 | 145000 | < 50 | 1600 | 
CSc1ccc(OP(=O)(Oc2ccc(SC)cc2)C(NC(=O)[C@@H]2CCCN2C(=O)CNC(=O)OC(C)(C)C)C(C)C)cc1 (mixture of isomers) | 5100 | 35000 | < 50 | < 50 | 
CCCC(NC(=O)[C@@H]1CCCN1C(=O)[C@@H](NC(=O)OC(C)(C)C)C(C)C)P(=O)(Oc1ccccc1)Oc1ccccc1 (mixture of isomers) | 10900 | 2600 | < 50 | 140 | 
COc1ccc(C(=O)N[C@H](C(=O)N2CCC[C@H]2C(=O)NC(C(C)C)P(=O)(Oc2ccc(SC)cc2)Oc2ccc(SC)cc2)C(C)C)cc1 (mixture of isomers) | 4700 | 304000 | < 50 | < 50 | solubility [7]: 0.17 mM; half-life [8]: 228 min; half-life [9]: 1.08 days; solubility [10]: 0.17 mM
CSc1ccc(OP(=O)(Oc2ccc(SC)cc2)C(CC(C)C)NC(=O)[C@@H]2CCCN2C(=O)[C@@H](NC(=O)OC(C)(C)C)C(C)C)cc1 (mixture of isomers) | 11200 | 4100 | 280 | 21900 | 
CSc1ccc(OP(=O)(Oc2ccc(SC)cc2)[C@H](NC(=O)[C@@H]2CCCN2C(=O)[C@@H](NC(=O)Cn2ccc(=O)n(CC(=O)O)c2=O)C(C)C)C(C)C)cc1 | 200 | 2000 |  | < 50 | inhibition [4]: < 5%
COc1ccc(OP(=O)(Oc2ccc(OC)cc2)C(NC(=O)[C@@H]2CCCN2C(=O)[C@@H](NC(=O)OC(C)(C)C)C(C)C)C(C)C)cc1 (mixture of isomers) | 19500 | 42700 | < 50 | < 50 | 
CCC(NC(=O)[C@@H]1CCCN1C(=O)[C@@H](NC(=O)OC(C)(C)C)C(C)C)P(=O)(Oc1ccc(C)c(C)c1)Oc1ccc(C)c(C)c1 (mixture of isomers) | 1250 | 460 | < 50 | < 50 | 
CSc1ccc(OP(=O)(Oc2ccc(SC)cc2)C(NC(=O)[C@@H]2CCCN2C(=O)[C@@H](NC(=O)Cn2cc(C)c(=O)n(CC(=O)O)c2=O)C(C)C)C(C)C)cc1 (mixture of isomers) | 118000 | 965000 | 140 | 22900 | Ratio [1]: 8.2; Ratio (Homo sapiens [5]): 42; solubility [7]: 6.11 mM; half-life [8]: 237 min; half-life [9]: 4.17 days; solubility [10]: 6.11 mM
